Results from ChEMBL document CHEMBL1177701, “Synthesis, biological evaluation, and structure-activity relationships of dithiolethiones as inducers of cytoprotective phase 2 enzymes” (J Med Chem, 2010).

test system: Rattus norvegicus; test: Ex vivo induction of NQO1 in Sprague-Dawley rat bladder at 7.5 umol/kg/day, po for 10 days measured on day 11 relative to control; assay type: functional
Summary of the method: (§1)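 Female Sprague-Dawley rats, 6 per group, gavaged with compound at 7.5 µmol/kg/day or soya oil for 10 days and killed on day 11. Bladder homogenized in ice-cold 0.2% Triton X-100 and cleared by centrifugation. NQO1 activity measured by the Ernster method, GST by the Habig method. Reported as treated/control mean ± SEM, ANOVA with Student-Newman-Keuls test.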

**Q.** `COC(=O)c1c(C)ssc1=S` was tested. Which “fold change (FC)” value did it give?
**A.** 1.24

**Q.** `Oc1ccc(-c2cc(=S)ss2)cc1` was tested. Which “fold change (FC)” value did it give?
**A.** 1.02

**Q.** `CC1CCc2c1ssc2=S` (stereo unspecified) was tested. Which “fold change (FC)” value did it give?
**A.** 1.91

**Q.** How did the “fold change (FC)” value turn out when `Cc1cc(=S)ss1` was run?
**A.** 1.23

**Q.** Which “fold change (FC)” value does the source give for `S=c1ssc2c1CCCCCC2` here?
**A.** 1.08

**Q.** With `O=c1ccss1` as the molecule, how does the “fold change (FC)” value read?
**A.** 1.26

**Q.** For `S=c1ssc(S)c1-c1ccccc1`, which “fold change (FC)” value is on record?
**A.** 1.11

**Q.** `Cc1ssc(=S)c1C(=O)O` was tested. Which “fold change (FC)” value did it give?
**A.** 1.1

**Q.** Which “fold change (FC)” value does the source give for `CCOC(=O)C1Cc2ssc(=S)c2C1` (stereo unspecified) here?
**A.** 1.23

**Q.** `CCOC(=O)c1cc(=S)ss1` was tested. Which “fold change (FC)” value did it give?
**A.** 1.13

**Q.** `Cc1c(S)ssc1=S` was tested. Which “fold change (FC)” value did it give?
**A.** 1.29

**Q.** Which “fold change (FC)” value does the source give for `CC1Cc2ssc(=S)c2C1` (stereo unspecified) here?
**A.** 1.81

**Q.** Which “fold change (FC)” value does the source give for `S=c1ssc2c1CCCCC2` here?
**A.** 1.2

test system: Rattus norvegicus; test: Ex vivo induction of GST in Sprague-Dawley rat bladder at 7.5 umol/kg/day, po for 10 days measured on day 11 relative to control; assay type: functional; summary of the method: as §1

**Q.** With `COC(=O)c1c(C)ssc1=S` as the molecule, how does the “fold change (FC)” value read?
**A.** 1.24

**Q.** Which “fold change (FC)” value does the source give for `Oc1ccc(-c2cc(=S)ss2)cc1` here?
**A.** 0.95

**Q.** Which “fold change (FC)” value does the source give for `CC1CCc2c1ssc2=S` (stereo unspecified) here?
**A.** 1.3

**Q.** Which “fold change (FC)” value does the source give for `Cc1cc(=S)ss1` here?
**A.** 1.08

**Q.** How did the “fold change (FC)” value turn out when `S=c1ssc2c1CCCCCC2` was run?
**A.** 1.11

**Q.** `O=c1ccss1` was tested. Which “fold change (FC)” value did it give?
**A.** 1.01

**Q.** `S=c1ssc(S)c1-c1ccccc1` was tested. Which “fold change (FC)” value did it give?
**A.** 1.03

**Q.** Which “fold change (FC)” value does the source give for `Cc1ssc(=S)c1C(=O)O` here?
**A.** 0.99

**Q.** `CCOC(=O)C1Cc2ssc(=S)c2C1` (stereo unspecified) was tested. Which “fold change (FC)” value did it give?
**A.** 1.11

**Q.** With `CCOC(=O)c1cc(=S)ss1` as the molecule, how does the “fold change (FC)” value read?
**A.** 1.09

**Q.** For `Cc1c(S)ssc1=S`, which “fold change (FC)” value is on record?
**A.** 1.08

**Q.** `CC1Cc2ssc(=S)c2C1` (stereo unspecified) was tested. Which “fold change (FC)” value did it give?
**A.** 1.31

**Q.** For `S=c1ssc2c1CCCCC2`, which “fold change (FC)” value is on record?
**A.** 1.14
